Test results published in ChEMBL document CHEMBL4665824, “Characterization and Discovery of a Selective Small-Molecule Modulator of Mitochondrial Complex I Targeting a Unique Binding Site” (J Med Chem, 2020).
Values belong to the molecule of their own block, whether it stands above or below them. Calls of active or inactive are those of the source. The calls are words filed in the database; no cut-off is given here.

Experiments:
Mus musculus [1] = organism: Mus musculus; assay: Binding affinity to purified C57BL/6 mouse cerebral cortex mitochondrial complex 1 assessed as labelling of IF site ( 49 kDa) sub unit at 1 to 10 uM incubated for 45 mins under irradiation by SDS-PAGE analysis; settings: Mitochondria, dose microM 1-10, time 45.0 min
Procedure, shortened: (§1)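 Preincubated with DMSO or competitor 45 min at 4 °C, then photoaffinity probe added for 30 min at 4 °C. Irradiated 365 nm, 10 min on ice, then run on SDS-PAGE. Read by in-gel fluorescence (488 nm excitation), or after streptavidin pull-down by silver stain. Three independent experiments.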

Mus musculus [2] = organism: Mus musculus; assay: Binding affinity to purified C57BL/6 mouse cerebral cortex mitochondrial complex 1 assessed as labelling of 13 kDa sub unit at 1 to 10 uM incubated for 45 mins under irradiation by SDS-PAGE analysis; settings: Mitochondria, dose microM 1-10, time 45.0 min; procedure, shortened: as §1
Mus musculus [3] = organism: Mus musculus; assay: Binding affinity to purified C57BL/6 mouse cerebral cortex mitochondrial complex 1 assessed as labelling of 13 kDa sub unit at 10 uM in presence of ZCM-I-1 incubated for 45 mins under irradiation by SDS-PAGE analysis; settings: Mitochondria; procedure, shortened: as §1
Mus musculus [4] = organism: Mus musculus; assay: Binding affinity to purified C57BL/6 mouse cerebral cortex mitochondrial complex 1 assessed as labelling of 75 kDa sub unit at 10 uM in presence of FMN incubated for 45 mins under irradiation by SDS-PAGE analysis; settings: Mitochondria; procedure, shortened: as §1
MC65 = assay: Inhibition of mitochondrial complex 1 in human MC65 cells assessed as protective potency concentration; assay type: cell-based
Mus musculus [5] = organism: Mus musculus; assay: Binding affinity to purified C57BL/6 mouse cerebral cortex mitochondrial complex 1 assessed as labelling of 51 kDa sub unit at 1 to 10 uM incubated for 45 mins under irradiation by SDS-PAGE analysis; settings: Mitochondria, dose microM 1-10, time 45.0 min; procedure, shortened: as §1
Mus musculus [6] = organism: Mus musculus; assay: Binding affinity to purified C57BL/6 mouse cerebral cortex mitochondrial complex 1 assessed as labelling of 49 kDa sub unit at 10 uM in presence of IQ site inhibitor rotenone incubated for 45 mins under irradiation by SDS-PAGE analysis; settings: Mitochondria; procedure, shortened: as §1
Mus musculus [7] = organism: Mus musculus; assay: Binding affinity to purified C57BL/6 mouse cerebral cortex mitochondrial complex 1 assessed as labelling of 24 kDa sub unit at 10 uM in presence of FMN incubated for 45 mins under irradiation by SDS-PAGE analysis; settings: Mitochondria; procedure, shortened: as §1
Mus musculus [8] = organism: Mus musculus; assay: Binding affinity to purified C57BL/6 mouse cerebral cortex mitochondrial complex 1 assessed as labelling of IF site ( 49 kDa) sub unit at 10 uM in presence of ZCM-I-1 incubated for 45 mins under irradiation by SDS-PAGE analysis; settings: Mitochondria; procedure, shortened: as §1
[9] = Drug localization in mitochondria human MC65 cells at 3 uM incubated for 3.5 hrs by immunocytochemistry; assay type: ADME; settings: mc65, 3.5 h
Procedure, shortened: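 MC65 cells plated 24 h on poly-D-lysine coverslips, given 3 μM probe for 3.5 h, then MitoTracker Red (300 nM) for 30 min. Fixed in 4% formaldehyde 15 min, DAPI-stained, mounted. Imaged by confocal microscopy (63x/1.40 oil) and analysed for colocalization coefficients.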

Mus musculus [10] = organism: Mus musculus; assay: Binding affinity to purified C57BL/6 mouse cerebral cortex mitochondrial complex 1 assessed as labelling of 51 kDa sub unit at 10 uM in presence of IQ site inhibitor rotenone incubated for 45 mins under irradiation by SDS-PAGE analysis; settings: Mitochondria; procedure, shortened: as §1
Mus musculus [11] = organism: Mus musculus; assay: Binding affinity to purified C57BL/6 mouse cerebral cortex mitochondrial complex 1 assessed as labelling of 24 kDa sub unit at 10 uM in presence of ZCM-I-1 incubated for 45 mins under irradiation by SDS-PAGE analysis; settings: Mitochondria; procedure, shortened: as §1
Mus musculus [12] = organism: Mus musculus; assay: Binding affinity to purified C57BL/6 mouse cerebral cortex mitochondrial complex 1 assessed as labelling of 51 kDa sub unit at 10 uM in presence of FMN incubated for 45 mins under irradiation by SDS-PAGE analysis; settings: Mitochondria; procedure, shortened: as §1
Mus musculus [13] = organism: Mus musculus; assay: Binding affinity to purified C57BL/6 mouse cerebral cortex mitochondrial complex 1 assessed as labelling of 51 kDa sub unit at 10 uM in presence of ZCM-I-1 incubated for 45 mins under irradiation by SDS-PAGE analysis; settings: Mitochondria; procedure, shortened: as §1
Mus musculus [14] = organism: Mus musculus; assay: Binding affinity to purified C57BL/6 mouse cerebral cortex mitochondrial complex 1 assessed as labelling of 75 kDa sub unit at 10 uM in presence of NADH incubated for 45 mins under irradiation by SDS-PAGE analysis; settings: Mitochondria; procedure, shortened: as §1
Mus musculus [15] = organism: Mus musculus; assay: Binding affinity to purified C57BL/6 mouse cerebral cortex mitochondrial complex 1 assessed as labelling of 13 kDa sub unit at 10 uM in presence of NADH incubated for 45 mins under irradiation by SDS-PAGE analysis; settings: Mitochondria; procedure, shortened: as §1
Mus musculus [16] = organism: Mus musculus; assay: Binding affinity to purified C57BL/6 mouse cerebral cortex mitochondrial complex 1 assessed as labelling of 75 kDa sub unit at 10 uM in presence of IQ site inhibitor rotenone incubated for 45 mins under irradiation by SDS-PAGE analysis; settings: Mitochondria; procedure, shortened: as §1
Mus musculus [17] = organism: Mus musculus; assay: Binding affinity to purified C57BL/6 mouse cerebral cortex mitochondrial complex 1 assessed as labelling of 24 kDa sub unit at 1 to 10 uM incubated for 45 mins under irradiation by SDS-PAGE analysis; settings: Mitochondria, dose microM 1-10, time 45.0 min; procedure, shortened: as §1
[18] = Drug localization in mitochondria mouse cortical neuron at 25 uM incubated for 4 hrs by immunocytochemistry; assay type: ADME; settings: cortical neurone
Procedure, shortened: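 Mouse primary cortical neurons (E15.5 C57BL/6J cortex, DIV 10–12; cytarabine 1 μM from DIV 3–6) given 25 μM probe for 4 h, then Mitotracker Red CMXRos (25 nM) for 30 min. Washed by half-media exchanges with phenol-red-free medium. Imaged live by confocal microscopy, 63x/1.4 NA oil objective.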

Mus musculus [19] = organism: Mus musculus; assay: Binding affinity to purified C57BL/6 mouse cerebral cortex mitochondrial complex 1 assessed as labelling of 49 kDa sub unit at 10 uM in presence of NADH incubated for 45 mins under irradiation by SDS-PAGE analysis; settings: Mitochondria; procedure, shortened: as §1
Mus musculus [20] = organism: Mus musculus; assay: Binding affinity to purified C57BL/6 mouse cerebral cortex mitochondrial complex 1 assessed as labelling of 13 kDa sub unit at 10 uM in presence of FMN incubated for 45 mins under irradiation by SDS-PAGE analysis; settings: Mitochondria; procedure, shortened: as §1
Mus musculus [21] = organism: Mus musculus; assay: Binding affinity to purified C57BL/6 mouse cerebral cortex mitochondrial complex 1 assessed as labelling of 24 kDa sub unit at 10 uM in presence of IQ site inhibitor rotenone incubated for 45 mins under irradiation by SDS-PAGE analysis; settings: Mitochondria; procedure, shortened: as §1
Mus musculus [22] = organism: Mus musculus; assay: Binding affinity to purified C57BL/6 mouse cerebral cortex mitochondrial complex 1 assessed as labelling of 49 kDa sub unit at 10 uM in presence of FMN incubated for 45 mins under irradiation by SDS-PAGE analysis; settings: Mitochondria; procedure, shortened: as §1
Mus musculus [23] = organism: Mus musculus; assay: Binding affinity to purified C57BL/6 mouse cerebral cortex mitochondrial complex 1 assessed as labelling of 51 kDa sub unit at 10 uM in presence of NADH incubated for 45 mins under irradiation by SDS-PAGE analysis; settings: Mitochondria; procedure, shortened: as §1
Mus musculus [24] = organism: Mus musculus; assay: Binding affinity to purified C57BL/6 mouse cerebral cortex mitochondrial complex 1 assessed as labelling of 75 kDa sub unit at 1 to 10 uM incubated for 45 mins under irradiation by SDS-PAGE analysis; settings: Mitochondria, dose microM 1-10, time 45.0 min; procedure, shortened: as §1
Mus musculus [25] = organism: Mus musculus; assay: Inhibition of mitochondrial complex 1 in permeabilized mouse brain mitochondria assessed as reduction in ROS production at 1 uM incubated for 1 hr after TC removal by Amplex Red and horseradish peroxidase based assay
Mus musculus [26] = organism: Mus musculus; assay: Binding affinity to purified C57BL/6 mouse cerebral cortex mitochondrial complex 1 assessed as labelling of 24 kDa sub unit at 10 uM in presence of NADH incubated for 45 mins under irradiation by SDS-PAGE analysis; settings: Mitochondria; procedure, shortened: as §1
Mus musculus [27] = organism: Mus musculus; assay: Binding affinity to purified C57BL/6 mouse cerebral cortex mitochondrial complex 1 assessed as labelling of 13 kDa sub unit at 10 uM in presence of IQ site inhibitor rotenone incubated for 45 mins under irradiation by SDS-PAGE analysis; settings: Mitochondria; procedure, shortened: as §1
Mus musculus [28] = organism: Mus musculus; assay: Binding affinity to purified C57BL/6 mouse cerebral cortex mitochondrial complex 1 assessed as labelling of 75 kDa sub unit at 10 uM in presence of ZCM-I-1 incubated for 45 mins under irradiation by SDS-PAGE analysis; settings: Mitochondria; procedure, shortened: as §1

Drug uptake [9]: Active
Drug uptake [18]: Active
Structure (SMILES): COc1ccc2[nH]cc(CCNC(=O)C(CCC3(CCc4cn(CCCNc5ccc([N+](=O)[O-])c6nonc56)nn4)N=N3)C(=O)CCc3ccc(O)cc3)c2c1 (centres undefined)
Activity (Mus musculus [1]): Active
Activity (Mus musculus [2]): Active
Activity (Mus musculus [3]): inactive
Activity (Mus musculus [4]): inactive
INH (MC65): 96.8 nM
Activity (Mus musculus [5]): Active
Activity (Mus musculus [6]): Active
Activity (Mus musculus [7]): inactive
Activity (Mus musculus [8]): inactive
Activity (Mus musculus [10]): Active
Activity (Mus musculus [11]): inactive
Activity (Mus musculus [12]): inactive
Activity (Mus musculus [13]): inactive
Activity (Mus musculus [14]): inactive
Activity (Mus musculus [15]): inactive
Activity (Mus musculus [16]): Active
Activity (Mus musculus [17]): Active
Activity (Mus musculus [19]): inactive
Activity (Mus musculus [20]): inactive
Activity (Mus musculus [21]): Active
Activity (Mus musculus [22]): inactive
Activity (Mus musculus [23]): inactive
Activity (Mus musculus [24]): Active
inhibition (Mus musculus [25]): inactive
Activity (Mus musculus [26]): inactive
Activity (Mus musculus [27]): Active

Structure (SMILES): COc1ccc2[nH]cc(CCNC(=O)C(CCC3(CCc4cn(CCOCCOCCNC(=O)CCCCC5SCC6NC(=O)NC65)nn4)N=N3)C(=O)CCc3ccc(O)cc3)c2c1 (centres undefined)
Activity (Mus musculus [28]): inactive
Activity (Mus musculus [3]): inactive
INH (MC65): > 3 nM
Activity (Mus musculus [8]): inactive
Activity (Mus musculus [11]): inactive
Activity (Mus musculus [13]): inactive
